KCNQ1 block – inhibitors of human KCNQ1 channel, primary screen, cell-based, thallium flux, high-throughput | B-score at 10 µM | AID 2642, 2010 | CHO-K1 KCNQ1, FluxOR thallium flux fluorescence; stronger effect = higher value | Potassium voltage-gated channel subfamily KQT member 1 (Homo sapiens), P51787 | actives 1.3% (n = 310,000);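 active means compounds whose thallium flux B-score, printed positive for inhibition, exceeds three library SD while starting fluorescence stays within three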;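 further: channel opened by potassium depolarization with thallium stimulus after 20 min compound exposure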
Target sequence (P51787 whole entry, looked up): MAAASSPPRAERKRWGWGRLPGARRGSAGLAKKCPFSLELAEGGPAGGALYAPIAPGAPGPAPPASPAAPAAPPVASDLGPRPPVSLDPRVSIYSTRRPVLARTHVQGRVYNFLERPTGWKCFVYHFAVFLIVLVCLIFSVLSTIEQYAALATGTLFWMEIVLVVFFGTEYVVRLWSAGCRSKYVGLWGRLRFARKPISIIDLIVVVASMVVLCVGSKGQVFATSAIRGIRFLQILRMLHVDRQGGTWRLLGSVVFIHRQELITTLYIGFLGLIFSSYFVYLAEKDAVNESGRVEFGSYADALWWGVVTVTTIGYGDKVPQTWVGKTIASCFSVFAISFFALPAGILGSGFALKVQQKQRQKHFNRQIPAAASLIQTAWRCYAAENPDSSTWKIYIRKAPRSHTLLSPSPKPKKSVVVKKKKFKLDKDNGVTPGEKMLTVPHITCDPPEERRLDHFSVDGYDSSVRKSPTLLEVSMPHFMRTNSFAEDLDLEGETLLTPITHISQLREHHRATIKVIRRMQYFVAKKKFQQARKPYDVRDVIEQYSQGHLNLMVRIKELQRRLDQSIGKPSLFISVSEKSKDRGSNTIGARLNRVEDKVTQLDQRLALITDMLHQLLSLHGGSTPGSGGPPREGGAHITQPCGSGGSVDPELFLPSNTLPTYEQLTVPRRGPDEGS
KCNQ1 act – potentiators or activators of KCNQ1 channel, primary screen, cell-based, thallium flux, high-throughput | Potassium voltage-gated channel subfamily KQT member 1 (Homo sapiens), P51787 | CHO-K1 KCNQ1, thallium flux FluxOR fluorescence; stronger effect = higher value | B-score at 10 µM | actives 0.35% (n = 310,000) | AID 2648, 2010;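 active means fluorescence ratio B-score, a plate-corrected score, at least three library SD, with initial intensity B-score within 5 SD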
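assay system = CHO-K1 cells stably expressing KCNQ1 | medium = assay buffer, equal DMSO in all wells | timing = 37 °C overnight plating, 90-min dark dye load, 20-min compound pretreatment | measured by = kinetic FluxOR thallium fluorescence, 10-s 1-Hz baseline, 110-s post-stimulus read | measure = fluorescence change relative to baseline, converted to B score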
Cl transport mod – KCC2 cotransporter modulators, thallium flux, primary screen, cell-based, HEK293 KCC2, FluoZin-2 fluorescence, MLSMR. Solute carrier family 12 member 5 (Homo sapiens), Q9H2X9. KCC2 cells, thallium flux FluoZin-2 fluorescence. B-score of Tl+ flux slope (higher = more flux/activation; lower = inhibition) at 10 µM. actives 2.2% (n = 190,000);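 active means thallium flux slope and its plate-corrected score both differing from the plate sample mean at a set confidence after two filtering rounds, in either direction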;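 further: slope of fluorescence scaled to starting intensity during 10 to 20 s after thallium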
AI-2 QS mod – Vibrio harveyi AI-2 quorum sensing modulators, primary screen, JMH597 strain, luminescence/OD600 ratio; AID 2094, 2009; activity change, % at 7.5 µM; actives 0.4% (n = 300,000); Vibrio harveyi JMH597 AI-2 luminescence/OD600 ratio, 9 h; stronger effect = lower value; strain lacks LuxN and CqsS sensors; 0 = neutral-control median; in the data active means activity change below about -75%, passing the limit was not always enough; inconclusive means no clear call, values can overlap the other calls;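 further: luminescence divided by OD600 gain over 9 h not by final OD600 alone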
hERG protect – hERG rescue from dofetilide block, primary screen, cell-based, CHO-hERG, FluxOR thallium flux, dofetilide IC70 | Voltage-gated inwardly rectifying potassium channel KCNH2 (Homo sapiens), Q12809 | dofetilide IC70 present | activation (rescue from dofetilide block), less the hit threshold, % at 10 µM | actives 0.51% (n = 310,000) | AID 1511, 2009;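 active means activation above the mean of controls blocked by dofetilide plus 5 SD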;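 further: thallium influx through hERG after potassium depolarization seen as dye fluorescence rise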
SUMO Mot1 rescue – yeast Mot1-301 growth rescue at high temperature, primary screen, SUMOylation pathway inhibitor project, S. cerevisiae, ATP luminescence, 38.5C; S. cerevisiae Mot1-301 growth rescue; percent above DMSO median, 100 means doubled; growth rescue, % at 18.8 µM; actives 1% (n = 320,000); AID 2716, 2010;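 active means every valid replicate shows activation above 250% relative to neutral control wells; inactive means the rest, any valid replicate at or below 250%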
KCC2 sec1 – KCC2 modulators in sodium-free buffer, confirmation, cell-based, HEK293 KCC2, thallium flux, secondary assay. shares compounds with Cl transport mod. FluoZin2 fluorescence; stronger effect = higher value. normalised thallium flux (F/F0 slope) at 10 µM. actives 15% (n = 3,700). AID 1713, 2009;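 active means thallium flux slope above the same plate's solvent-only control mean plus 3 SD; inconclusive means the two replicate wells disagree; inactive means no significant difference from solvent-only control wells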
KCC2 bumet counter – thallium flux persisting under bumetanide in KCC2 cells, confirmation, counter-screen for KCC2 modulator project, cell-based, HEK293 KCC2, FluoZin2, secondary assay 3; shares compounds with Cl transport mod; HEK293-KCC2 + bumetanide/ouabain; stronger effect = higher value; normalized thallium flux at 10 µM; actives 49% (n = 3,700);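 active means thallium entry rate above the same plate's blocked-transporter control wells by more than 3 SD; inconclusive means the two repeat wells disagree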;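 further: raw slope of fluorescence over initial fluorescence between 10 and 20 s after thallium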
KCC2 sec2 – KCC2 modulators without ouabain present, confirmation, cell-based, HEK293 KCC2, thallium flux, FluoZin2, secondary assay 2. shares compounds with Cl transport mod. thallium flux FluoZin2 fluorescence; actives lie on both sides; F/F0 rise rate, 10–20 s post-thallium. normalized thallium flux at 10 µM. actives 23% (n = 3,700);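 active means thallium flux slope more than 3 SD above or below the plate's solvent-only control mean, mostly below; inconclusive means the two repeat wells disagreed; inactive means no significant shift from solvent-only controls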
HEK293 Tl flux – thallium flux modulation in parental HEK cells, confirmation, counter-screen for KCC2 modulator project, cell-based, counterscreen 1; shares compounds with Cl transport mod; HEK293 parental cells, thallium flux FluoZin2, ouabain; baseline-ratio fluorescence slope, 10–20 s after thallium; thallium flux rate (normalised fluorescence) at 10 µM; actives 46% (n = 3,700); AID 1716, 2009;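 active means thallium flux rate significantly above the same plate's solvent-only control wells, beyond their mean plus 3 SD; inconclusive means the two replicate wells gave conflicting results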
KCC2 ouabain – KCC2 inhibitors and activators, ouabain retest, confirmation, HEK-KCC2 cells; raw Tl+ flux slope (below DMSO = inhibition, above = activation) at 10 µM; HEK293-KCC2, thallium flux FluoZin2 fluorescence; bidirectional: low = inhibitor, high = activator; actives 48% (n = 3,700); shares compounds with Cl transport mod;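 active means thallium flux slope beyond 3 SD from same-plate DMSO control mean in most replicates, usually higher, sometimes lower; inconclusive means repeat tests gave conflicting results; inactive means no significant difference from controls in most replicates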;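 further: slope of initial-normalized fluorescence between seconds 10 and 20 after thallium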
HEK counter2 – native HEK Tl+ uptake effects, second counter-screen – HEK cells, counterscreen 2, counter-screen for KCC2 modulator project, confirmation; actives 33% (n = 3,700); shares compounds with Cl transport mod; HEK293 parental, thallium flux FluoZin-2 fluorescence slope; AID 1718, 2009; thallium flux slope at 10 µM;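 active means thallium flux slope above the same plate's solvent-control mean plus 3 SD in both duplicate wells; inconclusive means duplicate wells that disagreed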;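 further: run without ouabain in cells lacking the KCC2 cotransporter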
A number is an active result; i = inactive; ? = inconclusive; nt = not tested or not shown. This is a sample that favours compounds with a hit; in the whole collection about 4.2% have one here.

SMILES	KCNQ1 block	KCNQ1 act	Cl transport mod	AI-2 QS mod	hERG protect	SUMO Mot1 rescue	KCC2 sec1	KCC2 bumet counter	KCC2 sec2	HEK293 Tl flux	KCC2 ouabain	HEK counter2
Cc1cccc(N(C(=O)CCC(=O)Nc2ccccn2)C(C(=O)NC(C)C)c2ccc(O)cc2)c1 (configuration not stated)	i	i	-3.5	i	i	i	i	i	i	i	i	i
CCN1CCN(c2ccc(S(=O)(=O)N3CCOCC3)cc2NC(=O)C(C)Oc2ccc(Cl)cc2)CC1 (configuration not stated)	i	i	nt	i	i	i	nt	nt	nt	nt	nt	nt
COc1ccc(C(=O)C2CCCN(Cc3ccc4nonc4c3)C2)c(OC)c1 (configuration not stated)	i	i	nt	i	i	i	nt	nt	nt	nt	nt	nt
COc1cccc(NC(=O)[C@H](C)NC(=O)C2CCN(S(=O)(=O)c3ccc(C)cc3)CC2)c1	i	i	i	i	i	i	nt	nt	nt	nt	nt	nt
Cc1ccc(/C=N/n2c(-c3ccco3)n[nH]c2=S)cc1	i	i	15.4	i	i	i	i	0.0279	i	0.0187	0.0312	0.0171
CCOc1cc(/C=C2\SC(=N)N(c3nonc3N)C2=O)ccc1OCCN1CCOCC1	i	i	i	i	i	i	nt	nt	nt	nt	nt	nt
CCc1ccc(NC(=O)CCc2ccc(C)o2)cc1	i	i	nt	?	i	i	nt	nt	nt	nt	nt	nt
Cc1c(C(=O)NCCSCc2ccccc2)cccc1[N+](=O)[O-]	i	i	i	i	i	i	nt	nt	nt	nt	nt	nt
COc1ccccc1C(=O)NNC(=O)c1sccc1-n1cccc1	i	i	nt	i	i	i	?	0.046	0.048	0.04	0.05	0.04
CCCCC(CCC(=O)O)(C(=O)OCC)c1csc(Nc2ccccc2)n1 (configuration not stated)	i	i	-3.9	i	i	i	i	i	i	i	0.017	i
CSc1ccccc1NC(=O)c1cc(C(C)C)on1	i	i	nt	i	i	i	i	i	i	i	i	i
C/C(=N\NC(=O)c1cccnc1)c1cc2ccccc2o1	i	i	8.5	i	i	i	i	0.027	i	0.012	?	?
Cc1cc(NS(=O)(=O)c2ccc(NC(=O)c3oc4ccccc4c3C)cc2)no1	i	i	-2.9	i	i	i	i	i	i	i	?	i
